Reference: ChEMBL document CHEMBL4477211, “Synthesis and Investigation of Tetrahydro-β-carboline Derivatives as Inhibitors of the Breast Cancer Resistance Protein (ABCG2)” (J Med Chem, 2016)

Experiments:
[1] = target: T1, Broad substrate specificity ATP-binding cassette transporter ABCG2 (Homo sapiens, UniProt Q9UNQ0); assay: Inhibition of human ABCG2 expressed in MDCK2 cells assessed as reduction in Hoechst 33342 efflux pre-incubated for 30 mins before Hoechst 33342 addition and measured for 120 mins by microplate reader analysis; format: cell-based; details: read-out: IC50
T1 sequence (Q9UNQ0 whole entry): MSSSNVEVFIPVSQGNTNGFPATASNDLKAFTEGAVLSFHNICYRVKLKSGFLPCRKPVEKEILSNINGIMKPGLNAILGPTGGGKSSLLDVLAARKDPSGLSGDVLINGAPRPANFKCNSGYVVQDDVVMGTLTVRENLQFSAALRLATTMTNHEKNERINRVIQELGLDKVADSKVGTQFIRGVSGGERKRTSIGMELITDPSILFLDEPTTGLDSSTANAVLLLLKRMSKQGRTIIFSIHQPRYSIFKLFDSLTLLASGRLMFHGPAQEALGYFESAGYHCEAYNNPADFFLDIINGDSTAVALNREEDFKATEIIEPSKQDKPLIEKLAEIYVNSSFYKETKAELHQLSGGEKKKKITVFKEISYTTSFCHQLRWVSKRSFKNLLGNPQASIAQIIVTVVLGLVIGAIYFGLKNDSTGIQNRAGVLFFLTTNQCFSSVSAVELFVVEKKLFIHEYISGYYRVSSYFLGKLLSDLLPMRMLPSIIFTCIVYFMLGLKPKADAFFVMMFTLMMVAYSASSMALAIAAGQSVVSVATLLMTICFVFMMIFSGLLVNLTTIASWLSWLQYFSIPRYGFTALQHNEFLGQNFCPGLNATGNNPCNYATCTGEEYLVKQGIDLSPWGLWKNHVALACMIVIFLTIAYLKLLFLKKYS
In short: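 Compound dilutions up to 10 µM (from 10 mM DMSO stocks) pre-incubated 30 min at 37 °C. Hoechst 33342 then added from 6 µM solution. Fluorescence (ex 355/em 460 nm) read each 60 s over 120 min.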

[2] = Solubility in pH 7.4 Krebs-HEPES buffer assessed as compound precipitation at 10 uM after 2 hrs by UV-visible spectrophotometric analysis; format: physicochemical; details: pH 7.4, 2 h
In short: (§1)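 10 µM test solutions prepared from DMSO stocks as for the Hoechst 33342 assay, in Krebs-HEPES pH 7.4. Absorbance at an absorption peak maximum recorded every 120 s for 2 h at room temperature by UV/visible spectrophotometer.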

ABCB1 = ABCB1 (Homo sapiens, UniProt P08183); assay: Inhibition of ABCB1 in human A2780/ADR cells assessed as reduction in calcein AM efflux at 10 uM pre-incubated for 30 mins before calcein AM addition and measured for 60 mins by microplate reader analysis relative to control; format: cell-based; details: probe calcein AM
In short: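 Compound at 10 µM pre-incubated 30 min at 37 °C. Calcein AM added from 3.125 µM solution. Fluorescence (ex 485/em 520 nm) read every 60 s for 60 min.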

[3] = Solubility in pH 7.4 Krebs-HEPES buffer assessed as absorbance value at 10 uM after 2 hrs by UV-visible spectrophotometric analysis relative to control; format: physicochemical; details: pH 7.4, 2 h; in short: as §1
[4] = target: T1, Broad substrate specificity ATP-binding cassette transporter ABCG2; assay: Inhibition of human ABCG2 expressed in baculovirus infected Sf9 cell membrane assessed as inhibition of vanadate sensitive basal ATPase activity after 20 mins by colorimetric method
In short: (§2)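 Cholesterol-loaded membranes from Sf9 cells infected with baculovirus carrying human wild-type ABCG2; 10 µg protein per reaction. Buffer: 40 mM MOPS-Tris pH 7.0, 50 mM KCl, 2 mM DTT, 0.5 mM EGTA-Tris, 5 mM azide, 1 mM ouabain. Started with 3.3 mM MgATP, 20 min at 37 °C, stopped with SDS. Pi measured by molybdate/ascorbate colour at 880 nm against K2HPO4 standard.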

[5] = Ratio of GI50 for wild-type MDCK2 cells to IC50 for human ABCG2 expressed in MDCK2 cells
[6] = Cytotoxicity against wild-type MDCK2 cells assessed as reduction in cell viability after 72 hrs by MTT assay; format: cell-based, Canis lupus familiaris; details: dog, wild-type MDCK2 (MDCK-II) cells
In short: (§3)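 MDCK II cells retrovirally transfected with human ABCG2-GFP cDNA, and wild-type MDCK II, in DMEM with 10% FBS. Seeded at 3 x 10^3 cells/well and attached 6 h at 37 °C, 5% CO2. Compounds up to 100 µM for 72 h. Controls were 10% DMSO and medium. MTT (5 mg/ml) added for 1 h, read at 570 nm minus 690 nm. Data normalised; GI50 from variable-slope sigmoidal fit.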

[7] = Ratio of GI50 for MDCK2 cells expressing human ABCG2 to IC50 for human ABCG2 expressed in MDCK2 cells
[8] = target: T1, Broad substrate specificity ATP-binding cassette transporter ABCG2; assay: Reversal of human ABCG2-mediated resistance to SN-38 in human ABCG2 expressed MDCK2 cells assessed as reduction in SN-38 GI50 after 72 hrs by MTT assay
[9] = target: T1, Broad substrate specificity ATP-binding cassette transporter ABCG2; assay: Inhibition of human ABCG2 expressed in MDCK2 cells assessed as reduction in pheophorbide A efflux pre-incubated for 30 mins before pheophorbide A addition and measured for 120 mins by flow cytometry; details: read-out: IC50
[10] = target: T1, Broad substrate specificity ATP-binding cassette transporter ABCG2; assay: Inhibition of human ABCG2 expressed in baculovirus infected Sf9 cell membrane assessed as inhibition of vanadate sensitive ATPase activity at 1 uM after 20 mins by colorimetric method; details: sf9, 20 min
[11] = Cytotoxicity against MDCK2 cells expressing human ABCG2 assessed as reduction in cell viability after 72 hrs by MTT assay; format: ADME, cell-based, Canis lupus familiaris; details: dog, MDCK2 (MDCK-II) cells expressing human ABCG2; in short: as §3
[12] = target: T1, Broad substrate specificity ATP-binding cassette transporter ABCG2; assay: Inhibition of human ABCG2 expressed in baculovirus infected Sf9 cell membrane assessed as inhibition of vanadate sensitive quercetin-stimulated ATPase activity after 20 mins by colorimetric method; in short: as §2
ABCG2 = target: T2, ABCG2 (Homo sapiens, UniProt Q9UNQ0); assay: Ratio of IC50 for human ABCG2 expressed in baculovirus infected Sf9 cell membrane assessed as inhibition of vanadate sensitive quercetin-stimulated ATPase activity to IC50 for human ABCG2 expressed in baculovirus infected Sf9 cell membrane assessed as inhibition of vanadate sensitive basal ATPase activity; details: read-out: Ratio IC50
T2 sequence (Q9UNQ0 whole entry): T1 sequence (Q9UNQ0 whole entry)

[13] = Solubility in pH 7.4 Krebs-HEPES buffer at 10 uM after 2 hrs by UV-visible spectrophotometric analysis; format: physicochemical; details: pH 7.4, 2 h; in short: as §1

ABCB1, sequence (P08183 whole entry): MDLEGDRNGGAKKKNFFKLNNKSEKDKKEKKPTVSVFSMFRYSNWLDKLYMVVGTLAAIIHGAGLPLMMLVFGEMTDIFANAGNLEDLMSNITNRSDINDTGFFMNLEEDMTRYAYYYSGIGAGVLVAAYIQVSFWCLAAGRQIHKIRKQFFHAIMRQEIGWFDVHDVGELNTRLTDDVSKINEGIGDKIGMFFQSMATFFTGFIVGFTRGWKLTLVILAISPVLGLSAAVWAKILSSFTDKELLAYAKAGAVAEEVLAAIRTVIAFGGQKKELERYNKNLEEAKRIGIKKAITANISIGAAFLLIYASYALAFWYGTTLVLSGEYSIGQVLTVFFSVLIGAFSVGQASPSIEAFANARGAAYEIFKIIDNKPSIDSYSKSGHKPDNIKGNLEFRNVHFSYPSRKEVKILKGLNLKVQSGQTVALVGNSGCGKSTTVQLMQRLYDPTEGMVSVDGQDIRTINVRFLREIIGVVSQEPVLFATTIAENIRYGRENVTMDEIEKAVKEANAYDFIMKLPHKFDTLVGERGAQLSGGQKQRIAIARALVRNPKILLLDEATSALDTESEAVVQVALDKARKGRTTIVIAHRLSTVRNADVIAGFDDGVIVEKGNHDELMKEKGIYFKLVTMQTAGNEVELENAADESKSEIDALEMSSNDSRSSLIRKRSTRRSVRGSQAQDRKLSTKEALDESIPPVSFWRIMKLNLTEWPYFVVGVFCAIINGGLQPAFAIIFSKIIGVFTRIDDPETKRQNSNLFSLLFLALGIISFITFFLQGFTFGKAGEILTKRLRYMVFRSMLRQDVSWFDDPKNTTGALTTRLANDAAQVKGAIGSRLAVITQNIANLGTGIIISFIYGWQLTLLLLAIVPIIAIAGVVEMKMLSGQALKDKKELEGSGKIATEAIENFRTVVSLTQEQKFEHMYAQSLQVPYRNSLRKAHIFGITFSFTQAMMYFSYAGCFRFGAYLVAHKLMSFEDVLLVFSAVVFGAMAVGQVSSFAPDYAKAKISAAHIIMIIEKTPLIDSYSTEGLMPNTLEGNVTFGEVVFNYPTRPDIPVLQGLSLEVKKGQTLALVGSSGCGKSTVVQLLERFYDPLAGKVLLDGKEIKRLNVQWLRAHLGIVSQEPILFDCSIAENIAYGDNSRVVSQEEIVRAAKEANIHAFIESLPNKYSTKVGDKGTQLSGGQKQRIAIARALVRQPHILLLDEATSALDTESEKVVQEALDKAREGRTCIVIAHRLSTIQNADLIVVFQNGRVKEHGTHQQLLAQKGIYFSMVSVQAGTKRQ

Row | IC50 [1] [nM] | Activity [2] [%] | inhibition at 1 h, 10 µM (ABCB1) [%] | Activity [3] [%] | IC50 [4] [nM] | Activity [8] | IC50 [9] [nM] | inhibition (INH) [10] | IC50 [12] [nM] | solubility [13] | SMILES | Ratio [5] | GI50 at 72 h [6] [nM] | Ratio [7] | GI50 at 72 h [11] [nM] | selectivity ratio (ABCG2)
1 | > 10000 |  | < 25 | 40 |  |  |  |  |  |  | O=C(c1ccccc1)N1CCc2c([nH]c3ccccc23)C1c1ccccc1Br (centres undefined) |  |  |  |  | 
2 | 741 |  | < 25 |  | 60 | Dose-dependent effect | 784 | Active | 560 |  | O=C(c1ccccc1)N1CCc2c([nH]c3ccccc23)C1c1ccc(Cl)cc1 (centres undefined) | 20 - 30 | 16400 | 20 - 30 | 18100 | 9.3
3 | 233 |  | < 25 |  | 26 | Dose-dependent effect | 237 | Active | 285 | Soluble | COc1ccc(C(=O)N2CCc3c([nH]c4ccccc34)C2c2ccc(Cl)c(Cl)c2)cc1 (centres undefined) | <=20 | 4830 | <=20 | 4670 | 11
4 | > 10000 |  | < 25 | 40 |  |  |  |  |  |  | O=C(c1ccccc1)N1CCc2c([nH]c3ccccc23)C1c1ccccc1Cl (centres undefined) |  |  |  |  | 

The next lines start with the compound.

Row | SMILES | IC50 [1] [nM] | Activity [2] [%] | inhibition at 1 h, 10 µM (ABCB1) [%] | Activity [3] [%] | IC50 [4] [nM] | Activity [8] | IC50 [9] [nM] | inhibition (INH) [10] | IC50 [12] [nM] | solubility [13] | Ratio [5] | GI50 at 72 h [6] [nM] | Ratio [7] | GI50 at 72 h [11] [nM] | selectivity ratio (ABCG2)
5 | O=C(c1ccccc1)N1CCc2c([nH]c3ccccc23)C1c1cccc([N+](=O)[O-])c1 (centres undefined) | > 10000 | 80 | < 25 |  |  |  |  |  |  |  |  |  |  |  | 
6 | O=C(c1ccccc1)N1CCc2c([nH]c3ccccc23)C1c1ccc(Cl)c(Cl)c1 (centres undefined) | 328 |  | < 25 |  | 31 | Dose-dependent effect | 365 | Active | 262 |  | <=20 | 7290 | <=20 | 6950 | 8.4
7 | O=C(c1ccccc1)N1CCc2c([nH]c3ccccc23)C1c1ccc(C(F)(F)F)cc1 (centres undefined) | > 10000 | 80 | < 25 |  |  |  |  |  |  |  |  |  |  |  | 
